Results published in ChEMBL document CHEMBL3872252, “New bithiazolyl hydrazones: Novel synthesis, characterization and antitubercular evaluation” (Bioorg Med Chem Lett, 2017).
Converted amounts (≈) assume the structure as drawn.

How the values were obtained:
[1] = Selectivity index, ratio of GI50 for human MCF7 cells to MIC90 for Mycobacterium tuberculosis H37Ra ATCC 25177 dormant stage; format: toxicity, cell-based; settings: read-out: Selectivity Index
In short: (§1)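 Cytotoxicity was measured on human MCF-7, HCT116 and THP-1 cells by MTT assay, with paclitaxel as reference. The selectivity index is GI50 for the given cell line divided by MIC90 for the given mycobacterial strain and stage.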

[2] = Antitubercular activity against Mycobacterium tuberculosis H37Ra ATCC 25177 active stage measured on day 8 by XTT reduction menadione based two-fold dilution assay; format: functional; settings: ATCC 25177, 192 h
In short: (§2)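 M. tuberculosis H37Ra ATCC 25177 was exposed to 0.7–100 μg/mL in two-fold steps (0.7, 1.5, 3.1 … 100). Active stage was read after 8 days and dormant stage after 12 days of incubation. Inhibition was read by XTT reduction menadione assay (XRMA), absorbance 470 nm. MIC90 is the concentration giving ≥90% inhibition (µg/mL).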

[3] = Selectivity index, ratio of GI50 for human MCF7 cells to MIC90 for Mycobacterium bovis BCG ATCC 35743 active stage; format: toxicity, cell-based; settings: read-out: Selectivity Index
In short: (§3)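 Cytotoxicity was measured on human MCF-7, HCT116 and THP-1 cells by MTT assay, with paclitaxel as reference. GI50 is the concentration inhibiting 50% of cell growth. The selectivity index is GI50 for the given cell line divided by MIC90 for the given mycobacterial strain and stage.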

[4] = test system: Staphylococcus aureus; test: Growth inhibition of Staphylococcus aureus at 3 ug/ml; format: functional; settings: read-out: GI
In short: (§4)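 Screened against Gram-negative E. coli and P. aeruginosa and Gram-positive S. aureus and B. subtilis. Compound was tested at 3 µg/ml, and the read-out is percent growth inhibition.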

[5] = Antitubercular activity against Mycobacterium bovis BCG ATCC 35743 dormant stage measured on day 12 by nitrate reductase based two-fold dilution assay; format: functional, Mycobacterium bovis BCG str. ATCC 35743; settings: Mycobacterium tuberculosis variant bovis BCG, ATCC 35743, 288 h
[6] = Selectivity index, ratio of GI50 for human THP1 cells to MIC90 for Mycobacterium bovis BCG ATCC 35743 dormant stage; format: toxicity, cell-based, THP-1; settings: read-out: Selectivity Index; in short: as §1
[7] = test system: Bacillus subtilis; test: Growth inhibition of Bacillus subtilis at 30 ug/ml; format: functional; settings: read-out: GI
[8] = Antitubercular activity against Mycobacterium bovis BCG ATCC 35743 active stage measured on day 8 by nitrate reductase based two-fold dilution assay; format: functional, Mycobacterium bovis BCG str. ATCC 35743; settings: Mycobacterium tuberculosis variant bovis BCG, ATCC 35743, 192 h
[9] = Selectivity index, ratio of GI50 for human THP1 cells to MIC90 for Mycobacterium tuberculosis H37Ra ATCC 25177 active stage; format: toxicity, cell-based, THP-1; settings: read-out: Selectivity Index; in short: as §3
[10] = Selectivity index, ratio of GI50 for human MCF7 cells to MIC90 for Mycobacterium tuberculosis H37Ra ATCC 25177 active stage; format: toxicity, cell-based; settings: read-out: Selectivity Index; in short: as §3
[11] = Selectivity index, ratio of GI50 for human THP1 cells to MIC90 for Mycobacterium tuberculosis H37Ra ATCC 25177 dormant stage; format: toxicity, cell-based, THP-1; settings: read-out: Selectivity Index; in short: as §1
[12] = Cytotoxicity against human HCT116 cells by MTT assay; format: toxicity, cell-based, HCT-116; settings: for GI50: HCT116 cells; for GI90: hct-116
[13] = Cytotoxicity against human THP1 cells by MTT assay; format: toxicity, cell-based, THP-1; settings: for GI50: THP1 cells; for GI90: thp-1
[14] = test system: Bacillus subtilis; test: Growth inhibition of Bacillus subtilis at 3 ug/ml; format: functional; settings: read-out: GI; in short: as §4
[15] = test system: Pseudomonas aeruginosa; test: Growth inhibition of Pseudomonas aeruginosa at 10 ug/ml; format: functional; settings: read-out: GI
[16] = Selectivity index, ratio of GI50 for human HCT116 cells to MIC90 for Mycobacterium bovis BCG ATCC 35743 dormant stage; format: toxicity, cell-based, HCT-116; settings: read-out: Selectivity Index; in short: as §1
[17] = test system: Staphylococcus aureus; test: Growth inhibition of Staphylococcus aureus at 10 ug/ml; format: functional; settings: read-out: GI
[18] = Selectivity index, ratio of GI50 for human HCT116 cells to MIC90 for Mycobacterium bovis BCG ATCC 35743 active stage; format: toxicity, cell-based, HCT-116; settings: read-out: Selectivity Index; in short: as §3
[19] = test system: Escherichia coli; test: Growth inhibition of Escherichia coli at 3 ug/ml; format: functional; settings: read-out: GI; in short: as §4
[20] = Antitubercular activity against Mycobacterium tuberculosis H37Ra ATCC 25177 dormant stage measured on day 12 by XTT reduction menadione based two-fold dilution assay; format: functional; settings: ATCC 25177, 288 h; in short: as §2
[21] = test system: Bacillus subtilis; test: Growth inhibition of Bacillus subtilis at 10 ug/ml; format: functional; settings: read-out: GI
[22] = Cytotoxicity against human MCF7 cells by MTT assay; format: toxicity, cell-based; settings: for GI50: MCF7 cells; for GI90: mcf7
[23] = test system: Escherichia coli; test: Growth inhibition of Escherichia coli at 30 ug/ml; format: functional; settings: read-out: GI
[24] = test system: Staphylococcus aureus; test: Growth inhibition of Staphylococcus aureus at 30 ug/ml; format: functional; settings: read-out: GI
[25] = test system: Pseudomonas aeruginosa; test: Growth inhibition of Pseudomonas aeruginosa at 3 ug/ml; format: functional; settings: read-out: GI; in short: as §4
[26] = Antitubercular activity against Mycobacterium tuberculosis H37Ra ATCC 25177 dormant stage infected in human THP1 cells measured on day 12 by nitrate reductase assay; format: functional, THP-1; settings: ATCC 25177, 288 h
[27] = Selectivity index, ratio of GI50 for human THP1 cells to MIC90 for Mycobacterium bovis BCG ATCC 35743 active stage; format: toxicity, cell-based, THP-1; settings: read-out: Selectivity Index; in short: as §3
[28] = Selectivity index, ratio of GI50 for human HCT116 cells to MIC90 for Mycobacterium tuberculosis H37Ra ATCC 25177 dormant stage; format: toxicity, cell-based, HCT-116; settings: read-out: Selectivity Index; in short: as §1
[29] = test system: Pseudomonas aeruginosa; test: Growth inhibition of Pseudomonas aeruginosa at 30 ug/ml; format: functional; settings: read-out: GI
[30] = Selectivity index, ratio of GI50 for human HCT116 cells to MIC90 for Mycobacterium tuberculosis H37Ra ATCC 25177 active stage; format: toxicity, cell-based, HCT-116; settings: read-out: Selectivity Index; in short: as §3
[31] = Selectivity index, ratio of GI50 for human MCF7 cells to MIC90 for Mycobacterium bovis BCG ATCC 35743 dormant stage; format: toxicity, cell-based; settings: read-out: Selectivity Index; in short: as §1
[32] = test system: Escherichia coli; test: Growth inhibition of Escherichia coli at 10 ug/ml; format: functional; settings: read-out: GI
[33] = Antitubercular activity against Mycobacterium tuberculosis H37Ra ATCC 25177 active stage infected in human THP1 cells measured on day 8 by nitrate reductase assay; format: functional, THP-1; settings: ATCC 25177, 192 h

SMILES	selectivity ratio [1]	IC50 [2] [µg/mL]	MIC90 [2] [µg/mL]	selectivity ratio [3]	inhibition of growth at 3 µg/mL [4] [%]	IC50 [5] [µg/mL]	MIC90 [5] [µg/mL]	selectivity ratio [6]	inhibition of growth at 30 µg/mL [7] [%]	IC50 [8] [µg/mL]	MIC90 [8] [µg/mL]	selectivity ratio [9]	selectivity ratio [10]	selectivity ratio [11]	GI50 [12] [µg/mL]	GI90 [12] [µg/mL]	GI50 [13] [µg/mL]	GI90 [13] [µg/mL]	inhibition of growth at 3 µg/mL [14] [%]	GI90 [22] [µg/mL]	also measured
C/C(=N\Nc1nc(-c2ccc(Br)cc2)cs1)c1sc(C)nc1C	2	0.15 (≈ 0.368 µM)	44.1 (≈ 108 µM)	9	31.2	2.51 (≈ 6.16 µM)	10.6 (≈ 26 µM)	9	79.5	1.6 (≈ 3.93 µM)	11.4 (≈ 28 µM)	2	2	2	> 100	> 100	> 100	> 100	25.9	> 100	inhibition of growth at 10 µg/mL [15]: 69.5%; selectivity ratio [16]: 9; inhibition of growth at 10 µg/mL [17]: 68.8%; selectivity ratio [18]: 9; inhibition of growth at 3 µg/mL [19]: 35.8%; IC50 [20]: 0.66 µg/mL (≈ 1.62 µM); MIC90 [20]: 43.7 µg/mL (≈ 107 µM); inhibition of growth at 10 µg/mL [21]: 66.4%; GI50 [22]: > 100 µg/mL; inhibition of growth at 30 µg/mL [23]: 82%; inhibition of growth at 30 µg/mL [24]: 81%; inhibition of growth at 3 µg/mL [25]: 30.5%; MIC90 [26]: 48.8 µg/mL (≈ 120 µM); selectivity ratio [27]: 9; selectivity ratio [28]: 2; inhibition of growth at 30 µg/mL [29]: 82.1%; selectivity ratio [30]: 2; selectivity ratio [31]: 9; inhibition of growth at 10 µg/mL [32]: 70.7%; MIC90 [33]: 47.9 µg/mL (≈ 118 µM)
CC(=O)O[C@H]1C(=O)[C@@]2(C)[C@H]([C@H](OC(=O)c3ccccc3)[C@]3(O)C[C@H](OC(=O)[C@H](O)[C@@H](NC(=O)c4ccccc4)c4ccccc4)C(C)=C1C3(C)C)[C@]1(OC(C)=O)CO[C@@H]1C[C@@H]2O [PACLITAXEL]																5.21 (≈ 6.1 µM)		5.814 (≈ 6.81 µM)		0.075 (≈ 0.0878 µM)	
C/C(=N\Nc1nc(-c2ccc(F)cc2)cs1)c1sc(-c2ccccc2)nc1C	1	> 100	> 100	1	70.7	> 100	> 100	1	71.1	> 100	> 100	1	1	1	> 100	> 100	> 100	> 100	68.5	> 100	inhibition of growth at 10 µg/mL [15]: 73.2%; selectivity ratio [16]: 1; inhibition of growth at 10 µg/mL [17]: 72.5%; selectivity ratio [18]: 1; inhibition of growth at 3 µg/mL [19]: 72.5%; IC50 [20]: > 100 µg/mL; MIC90 [20]: > 100 µg/mL; inhibition of growth at 10 µg/mL [21]: 70.2%; GI50 [22]: > 100 µg/mL; inhibition of growth at 30 µg/mL [23]: 74.7%; inhibition of growth at 30 µg/mL [24]: 73.2%; inhibition of growth at 3 µg/mL [25]: 71.5%; MIC90 [26]: > 100 µg/mL; selectivity ratio [27]: 1; selectivity ratio [28]: 1; inhibition of growth at 30 µg/mL [29]: 74%; selectivity ratio [30]: 1; selectivity ratio [31]: 1; inhibition of growth at 10 µg/mL [32]: 74%; MIC90 [33]: > 100 µg/mL
